What was measured:
[1] = AUC (0 to 6 hrs) in wild-type mouse at 10 mg/kg, po; type: ADME, organism-based; parameters: time < 6 hr, dose 10 mg/kg, route oral; conditions: plasma
Method in brief: (§1)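 Fasted (3 h) FVB WT mice (n = 5) were given 10 mg/kg by gavage (10 ml/kg of 1 mg/ml, an ethanol stock diluted 10-fold in saline). Tail-vein plasma was collected from 0.25 to 6 h and measured by LC-MS/MS. Only the trapezoidal AUC0-6 was calculated. Cmax and Tmax were taken from the observed data.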

[2] = Cmax in wild-type mouse at 10 mg/kg, po; type: ADME, organism-based; parameters: dose 10 mg/kg, route oral; conditions: in vivo; method in brief: as §1
[3] = Tmax in wild-type mouse at 10 mg/kg, po; type: ADME, organism-based; parameters: dose 10 mg/kg, route oral; conditions: in vivo; method in brief: as §1
[4] = AUC (0 to 6 hrs) in wild-type mouse at 1 mg/kg, po; type: ADME, organism-based; parameters: time < 6 hr, dose 1 mg/kg, route oral; conditions: plasma
Method in brief: (§2)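 Male FVB WT or Mdr1a/1b–/– mice (n = 5) were fasted 3 h. They received 1 mg/kg by gavage (10 ml/kg of 0.1 mg/ml, made as an ethanol stock diluted 100-fold in saline). Tail-vein plasma was sampled at 0.25, 0.5, 1, 2, 4 and 6 h and analysed by LC-MS/MS. Noncompartmental trapezoidal AUC0-6 and AUC(0-∞). Cmax and Tmax were taken from the observed data.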

[5] = AUC (0 to infinity) in wild-type mouse at 1 mg/kg, po; type: ADME, organism-based; parameters: time infinity, dose 1 mg/kg, route oral; conditions: plasma; method in brief: as §2
[6] = Cmax in wild-type mouse at 1 mg/kg, po; type: ADME, organism-based; parameters: dose 1 mg/kg, route oral; conditions: in vivo; method in brief: as §2
[7] = Tmax in wild-type mouse at 1 mg/kg, po; type: ADME, organism-based; parameters: dose 1 mg/kg, route oral; conditions: in vivo; method in brief: as §2
[8] = AUC (0 to 6 hrs) in mdr1a/1b double knockout mouse at 1 mg/kg, po; type: ADME, organism-based; parameters: time < 6 hr, dose 1 mg/kg, route oral; conditions: plasma; method in brief: as §2
[9] = AUC (0 to infinity) in mdr1a/1b double knockout mouse at 1 mg/kg, po; type: ADME, organism-based; parameters: dose 1 mg/kg, route oral, time infinity; conditions: plasma; method in brief: as §2
[10] = Cmax in mdr1a/1b double knockout mouse at 1 mg/kg, po; type: ADME, organism-based; parameters: dose 1 mg/kg, route oral; conditions: in vivo; method in brief: as §2
[11] = Tmax in mdr1a/1b double knockout mouse at 1 mg/kg, po; type: ADME, organism-based; parameters: dose 1 mg/kg, route oral; conditions: in vivo; method in brief: as §2
[12] = AUC (0 to 6 hrs) in wild-type mouse at 1 mg/kg, iv; type: ADME, organism-based; parameters: time < 6 hr, dose 1 mg/kg, route intravenous; conditions: plasma
Method in brief: (§3)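 Male FVB WT or Mdr1a/1b–/– mice (n = 5). Dosing solution was 10 mg/ml in absolute ethanol, diluted 50-fold with saline to 0.2 mg/ml, and given as a single i.v. tail-vein bolus of 1 mg/kg (5 ml/kg). Tail-vein plasma was sampled at 0.125–6 h and analysed by LC-MS/MS. Noncompartmental analysis with trapezoidal AUC0-6 and AUC(0-∞). CL = dose/AUC(0-∞). Wilcoxon rank sum test.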

[13] = AUC (0 to infinity) in wild-type mouse at 1 mg/kg, iv; type: ADME, organism-based; parameters: time infinity, dose 1 mg/kg, route intravenous; conditions: plasma; method in brief: as §3
[14] = AUC (0 to 6 hrs) in mdr1a/1b double knockout mouse at 1 mg/kg, iv; type: ADME, organism-based; parameters: time < 6 hr, dose 1 mg/kg, route intravenous; conditions: plasma; method in brief: as §3
[15] = AUC (0 to infinity) in mdr1a/1b double knockout mouse at 1 mg/kg, iv; type: ADME, organism-based; parameters: time infinity, dose 1 mg/kg, route intravenous; conditions: plasma; method in brief: as §3
[16] = Plasma clearance in wild-type mouse at 1 mg/kg, iv; type: ADME, organism-based; parameters: dose 1 mg/kg, route intravenous
[17] = Plasma clearance in mdr1a/1b double knockout mouse at 1 mg/kg, iv; type: ADME, organism-based; parameters: dose 1 mg/kg, route intravenous; method in brief: as §3
Mus musculus [18] = assay: Toxicity in mdr1a/1b double knockout mouse assessed as decrease in respiratory frequency at 10 mg/kg, po after 15 to 30 mins; type: organism-based; parameters: dose 10 mg/kg, route oral; conditions: in vivo
Method in brief: (§4)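 Fasted (3 h) WT and Mdr1a/1b–/– mice (n = 5) received 10 mg/kg orally by gavage in ethanol/saline (10 ml/kg). They were observed 15 to 30 min after dosing for signs of poisoning, including limb paralysis and respiratory frequency.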

Mus musculus [19] = assay: Toxicity in mdr1a/1b double knockout mouse assessed as paralyzed fore limb and hind limb at 10 mg/kg, po after 15 to 30 mins; type: organism-based, Hindlimb; parameters: dose 10 mg/kg, route oral; conditions: in vivo; method in brief: as §4
Mus musculus [20] = assay: Toxicity in wild-type mouse at 10 mg/kg, po after 15 to 30 mins; type: organism-based; parameters: dose 10 mg/kg, route oral; conditions: in vivo; method in brief: as §4
Mus musculus [21] = assay: Toxicity in mdr1a/1b double knockout mouse at 1 mg/kg, po; type: organism-based; parameters: dose 1 mg/kg, route oral; conditions: in vivo
Mus musculus [22] = assay: Ratio of AUC (0 to infinity) in mdr1a/1b double knockout mouse to AUC (0 to infinity) in wild-type mouse at 1 mg/kg, po; type: ADME, organism-based; parameters: dose 1 mg/kg, route oral; conditions: in vivo; method in brief: as §2
Mus musculus [23] = assay: Ratio of AUC (0 to 6 hrs) in mdr1a/1b double knockout mouse to AUC (0 to 6 hrs) in wild-type mouse at 1 mg/kg, po; type: ADME, organism-based; parameters: dose 1 mg/kg, route oral; conditions: in vivo; method in brief: as §2
Mus musculus [24] = assay: Ratio of Cmax in mdr1a/1b double knockout mouse to Cmax in wild-type mouse at 1 mg/kg, po; type: ADME, organism-based; parameters: dose 1 mg/kg, route oral; conditions: in vivo; method in brief: as §2
Mus musculus [25] = assay: Ratio of Tmax in mdr1a/1b double knockout mouse to Tmax in wild-type mouse at 1 mg/kg, po; type: ADME, organism-based; parameters: dose 1 mg/kg, route oral; conditions: in vivo; method in brief: as §2
Mus musculus [26] = assay: Ratio of AUC (0 to 6 hrs) in mdr1a/1b double knockout mouse to AUC (0 to 6 hrs) in wild-type mouse at 1 mg/kg, IV; type: ADME, organism-based; parameters: dose 1 mg/kg, route intravenous; conditions: in vivo; method in brief: as §3
Mus musculus [27] = assay: Ratio of AUC (0 to infinity) in mdr1a/1b double knockout mouse to AUC (0 to infinity) in wild-type mouse at 1 mg/kg, iv; type: ADME, organism-based; parameters: dose 1 mg/kg, route intravenous; conditions: in vivo; method in brief: as §3
Mus musculus [28] = assay: Ratio of plasma clearance in mdr1a/1b double knockout mouse to plasma clearance in wild-type mouse at 1 mg/kg, iv; type: ADME, organism-based; parameters: dose 1 mg/kg, route intravenous; conditions: in vivo; method in brief: as §3
[29] = Drug uptake in wild-type mouse plasma at 1 mg/kg, iv after 180 mins by LC-MS/MS analysis; type: ADME, organism-based; parameters: dose 1 mg/kg, route intravenous; conditions: read-out: Drug uptake
Method in brief: (§5)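 WT or Mdr1a/1b–/– mice (n = 4) received a single 1 mg/kg i.v. tail-vein bolus (5 ml/kg; 0.2 mg/ml in ethanol/saline). At 180 min, plasma, brain, liver and small intestinal contents were collected. Salinomycin was quantified by LC-MS/MS. Brain/plasma ratios were calculated. Wilcoxon rank sum test.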

[30] = Drug uptake in wild-type mouse brain at 1 mg/kg, iv after 180 mins by LC-MS/MS analysis; type: ADME, organism-based; parameters: dose 1 mg/kg, route intravenous; conditions: read-out: Drug uptake; method in brief: as §5
[31] = Drug uptake in wild-type mouse liver at 1 mg/kg, iv after 180 mins by LC-MS/MS analysis; type: ADME, organism-based; parameters: dose 1 mg/kg, route intravenous; conditions: read-out: Drug uptake; method in brief: as §5
[32] = Drug uptake in wild-type mouse small intestinal content at 1 mg/kg, iv after 180 mins by LC-MS/MS analysis; type: ADME, organism-based; parameters: dose 1 mg/kg, route intravenous; conditions: read-out: Drug uptake; method in brief: as §5
[33] = Ratio of drug uptake in brain to drug uptake in plasma in wild-type mouse at 1 mg/kg, iv after 180 mins by LC-MS/MS analysis; type: ADME, organism-based; parameters: dose 1 mg/kg, route intravenous; method in brief: as §5
[34] = Drug uptake in mdr1a/1b double knockout mouse plasma at 1 mg/kg, iv after 180 mins by LC-MS/MS analysis; type: ADME, organism-based; parameters: dose 1 mg/kg, route intravenous; conditions: read-out: Drug uptake; method in brief: as §5
[35] = Drug uptake in mdr1a/1b double knockout mouse brain at 1 mg/kg, iv after 180 mins by LC-MS/MS analysis; type: ADME, organism-based; parameters: dose 1 mg/kg, route intravenous; conditions: read-out: Drug uptake; method in brief: as §5
[36] = Drug uptake in mdr1a/1b double knockout mouse liver at 1 mg/kg, iv after 180 mins by LC-MS/MS analysis; type: ADME, organism-based; parameters: dose 1 mg/kg, route intravenous; conditions: read-out: Drug uptake; method in brief: as §5
[37] = Drug uptake in mdr1a/1b double knockout mouse small intestinal content at 1 mg/kg, iv after 180 mins by LC-MS/MS analysis; type: ADME, organism-based; parameters: dose 1 mg/kg, route intravenous; conditions: read-out: Drug uptake; method in brief: as §5
[38] = Ratio of drug uptake in brain to drug uptake in plasma in mdr1a/1b double knockout mouse at 1 mg/kg, iv after 180 mins by LC-MS/MS analysis; type: ADME, organism-based; parameters: dose 1 mg/kg, route intravenous; method in brief: as §5
Plasma = assay: Ratio of drug uptake in plasma in mdr1a/1b double knockout mouse to drug uptake in plasma in wild-type mouse at 1 mg/kg, iv after 180 mins by LC-MS/MS analysis; type: ADME, organism-based; parameters: dose 1 mg/kg, route intravenous; conditions: in vivo, 3 h; method in brief: as §5
Brain = assay: Ratio of drug uptake in brain in mdr1a/1b double knockout mouse to drug uptake in brain in wild-type mouse at 1 mg/kg, iv after 180 mins by LC-MS/MS analysis; type: ADME, organism-based; parameters: dose 1 mg/kg, route intravenous; conditions: in vivo, 3 h; method in brief: as §5
Liver = assay: Ratio of drug uptake in liver in mdr1a/1b double knockout mouse to drug uptake in liver in wild-type mouse at 1 mg/kg, iv after 180 mins by LC-MS/MS analysis; type: ADME, organism-based; parameters: dose 1 mg/kg, route intravenous; conditions: in vivo, 3 h; method in brief: as §5
[39] = Ratio of drug uptake in small intestinal content in mdr1a/1b double knockout mouse to drug uptake in small intestinal content in wild-type mouse at 1 mg/kg, iv after 180 mins by LC-MS/MS analysis; type: ADME, organism-based; parameters: dose 1 mg/kg, route intravenous; conditions: in vivo, 3 h; method in brief: as §5

Structure (SMILES): CC[C@@H](C(=O)[C@@H](C)[C@@H](O)[C@H](C)[C@@H]1O[C@@H]([C@@H](CC)C(=O)O)CC[C@@H]1C)[C@H]1O[C@]2(C=C[C@@H](O)[C@]3(CC[C@@](C)([C@H]4CC[C@](O)(CC)[C@H](C)O4)O3)O2)[C@H](C)C[C@@H]1C [SALINOMYCIN]
- AUC(0-t) at 6 h [1]: 2130 ng·h/mL
- Cmax [2]: 517 ng/mL
- Tmax [3]: 0.5 h
- AUC(0-t) at 6 h [4]: 62.1 ng·h/mL
- AUC(0-inf) [5]: 80.2 ng·h/mL
- Cmax [6]: 13.2 ng/mL
- Tmax [7]: 2 h
- AUC(0-t) at 6 h [8]: 196 ng·h/mL
- AUC(0-inf) [9]: 251 ng·h/mL
- Cmax [10]: 41 ng/mL
- Tmax [11]: 2 h
- AUC(0-t) at 6 h [12]: 1310 ng·h/mL
- AUC(0-inf) [13]: 1370 ng·h/mL
- AUC(0-t) at 6 h [14]: 2370 ng·h/mL
- AUC(0-inf) [15]: 2810 ng·h/mL
- clearance [16]: 13.7 mL/min/kg
- clearance [17]: 6.17 mL/min/kg
- Activity (Mus musculus [18]): Toxic
- Activity (Mus musculus [19]): Toxic
- Activity (Mus musculus [20]): Non-toxic
- Activity (Mus musculus [21]): Non-toxic
- Ratio AUC (Mus musculus [22]): 3.1
- Ratio AUC (Mus musculus [23]): 3.2
- Ratio (Mus musculus [24]): 3.1
- Ratio (Mus musculus [25]): 1
- Ratio AUC (Mus musculus [26]): 1.8
- Ratio AUC (Mus musculus [27]): 2
- Ratio (Mus musculus [28]): 0.5
- concentration at 3 h [29]: 72.5 ng/mL
- concentration at 3 h [30]: 9.2 ng/g
- concentration at 3 h [31]: 7400 ng/g
- concentration at 3 h [32]: 210 ng/g
- Kp at 3 h [33]: 0.13
- concentration at 3 h [34]: 270 ng/mL
- concentration at 3 h [35]: 53.2 ng/g
- concentration at 3 h [36]: 6500 ng/g
- concentration at 3 h [37]: 290 ng/g
- Kp at 3 h [38]: 0.2
- Ratio (Plasma): 3.7
- Ratio (Brain): 5.8
- Ratio (Liver): 0.9
- Ratio [39]: 1.4

From ChEMBL document CHEMBL1255280, “P-glycoprotein limits oral availability, brain penetration, and toxicity of an anionic drug, the antibiotic salinomycin” (Antimicrob Agents Chemother, 2008)
